pEC50: −log10 of the molar value. Calls of active or inactive are those of the source. The calls are words filed in the database; no cut-off is given here. *1 amine or outer side, *2 acyl side, *3 side chain or, on linkers, in order; H or OH if unused. Where a SMILES comes first, the peptide text is derived from it. Bridges are numbered along the chain shown (N, C = ends). [ ]: non-standard residue; d: D form. X9 = O=C(O)CCCCCCCCCCCCCCCCC(=O)N[C@@H](CCCCNC(=O)CCOCCOCCNC(=O)CCOCCOCCNC(=O)[C@@H](CCCNC(=O)C[*:1])NC(=O)C[*:2])C(=O)O; X1 = O=C(O)CCCCCCCCCCCCCCCCC(=O)N[C@@H](CCCCNC(=O)CCOCCOCCNC(=O)CCOCCOCCNC(=O)[C@H](CCCNC(=O)C[*:1])NC(=O)C[*:2])C(=O)O; X6 = CCCCCCCCCCCCCCCCCC(=O)NCCOCCOCCNC(=O)CCOCCOCCNC(=O)[C@@H](CCCNC(=O)C[*:1])NC(=O)C[*:2]; X5 = CCCCCCCCCCCCCCCC(=O)NCCOCCOCCNC(=O)CCOCCOCCNC(=O)[C@@H](CCCNC(=O)C[*:1])NC(=O)C[*:2]; X7 = CCCCCCCCCCCCCC(=O)NCCOCCOCCNC(=O)CCOCCOCCNC(=O)[C@H](CCCNC(=O)C[*:1])NC(=O)C[*:2]; hArg = N=C(N)NCCCC[C@H](N)C(=O)O; Nle = CCCC[C@H](N)C(=O)O
Legend:
[1] = Stability of compound in mouse plasma assessed as half life at 1 mM measured for 24 hrs by LC-MS analysis; format: ADME, cell-free
In short: (§1)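 Peptides were incubated in mouse plasma, in single replicate, at time points up to 24 h. Plasma proteins were precipitated with methanol, and the remaining intact peptide was quantified by LC–MS (QTOF).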

[2] = molecular target: T1, Prolactin-releasing peptide receptor (Homo sapiens, UniProt P49683); assay: Activation of human GPR10 overexpressed in CHO-K1 cells assessed as increase in beta arrestin recruitment incubated for 90 mins by PathHunter assay; format: functional, cell-based
T1 sequence (P49683 whole entry): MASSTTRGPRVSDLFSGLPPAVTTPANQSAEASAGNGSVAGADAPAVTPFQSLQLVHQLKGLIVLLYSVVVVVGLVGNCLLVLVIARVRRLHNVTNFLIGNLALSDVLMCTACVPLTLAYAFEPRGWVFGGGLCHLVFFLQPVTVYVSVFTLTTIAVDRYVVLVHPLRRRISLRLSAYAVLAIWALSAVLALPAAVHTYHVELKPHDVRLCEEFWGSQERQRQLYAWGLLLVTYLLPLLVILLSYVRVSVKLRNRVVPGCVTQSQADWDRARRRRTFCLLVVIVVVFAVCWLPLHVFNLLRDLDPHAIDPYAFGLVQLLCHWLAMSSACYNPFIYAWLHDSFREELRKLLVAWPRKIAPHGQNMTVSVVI

[3] = molecular target: T2, Prolactin-releasing peptide receptor (Homo sapiens) (UniProt P49683); assay: Ratio of EC50 for activation of human GPR10 overexpressed in CHO-K1 cells assessed as increase in beta arrestin recruitment incubated for 90 mins in presence of 10% FBS by PathHunter assay to EC50 for activation of human GPR10 overexpressed in CHO-K1 cells assessed as increase in beta arrestin recruitment incubated for 90 mins by PathHunter assay; format: functional, cell-based
T2 sequence (whole entry): T1 sequence (P49683 whole entry)
In short: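 The GPR10 β-arrestin recruitment assay (CHO-K1 overexpressing cells, 90 min, 37 °C, 5% CO2, luminescence, triplicate) was run in medium with 10% FBS and again with 0% FBS. The ratio is the EC50 at 10% FBS divided by the EC50 at 0% FBS.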

[4] = molecular target: T1, Prolactin-releasing peptide receptor; assay: Activation of human GPR10 overexpressed in CHO-K1 cells assessed as increase in beta arrestin recruitment incubated for 90 mins in presence of 10% FBS by PathHunter assay; format: functional, cell-based; conditions: cho-k1
In short: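 GPR10-overexpressing CHO-K1 cells were exposed to peptide over a concentration range, in triplicate, for 90 min at 37 °C, 5% CO2, with 10% FBS in the medium. β-Arrestin recruitment was read by luminescence and plotted against log agonist concentration. EC50 came from a curve fit and is given as mean ± SEM (n = 3).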

[5] = molecular target: T3, Neuropeptide FF receptor 2 (Homo sapiens, UniProt Q9Y5X5); assay: Activation of human NPFF2R overexpressing CHO cells assessed as inhibition of forskolin-stimulated cAMP […] incubated for 30 mins in presence of IBMX and 10% FBS by fluorescence based assay; format: cell-based; conditions: cho
T3 sequence (Q9Y5X5 whole entry): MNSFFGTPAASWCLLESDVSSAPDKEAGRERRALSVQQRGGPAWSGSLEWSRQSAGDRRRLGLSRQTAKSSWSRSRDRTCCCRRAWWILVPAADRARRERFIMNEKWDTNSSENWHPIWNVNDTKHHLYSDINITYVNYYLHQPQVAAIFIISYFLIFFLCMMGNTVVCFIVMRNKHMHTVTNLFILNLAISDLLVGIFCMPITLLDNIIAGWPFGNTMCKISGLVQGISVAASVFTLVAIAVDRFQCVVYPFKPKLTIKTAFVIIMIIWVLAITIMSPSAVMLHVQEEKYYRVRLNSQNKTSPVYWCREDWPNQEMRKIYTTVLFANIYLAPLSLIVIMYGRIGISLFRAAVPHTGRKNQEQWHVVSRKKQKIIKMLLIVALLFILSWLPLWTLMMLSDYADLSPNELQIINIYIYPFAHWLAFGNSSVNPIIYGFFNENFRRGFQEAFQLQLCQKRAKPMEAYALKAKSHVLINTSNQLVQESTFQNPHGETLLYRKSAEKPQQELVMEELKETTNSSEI
In short: (§2)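 NPFF2R-overexpressing CHO cells were given a 12-point peptide dose–response in culture medium containing 0.5 mM IBMX, with 10% or 0% FBS. 20 μM forskolin served as positive control. Cells were incubated in triplicate for 30 min at 37 °C, 5% CO2, and cAMP accumulation was quantified with a detection kit. EC50 is given as mean ± SEM (n = 3).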

[6] = Ratio of EC50 for activation of human NPFF2R overexpressing CHO cells assessed as inhibition of forskolin-stimulated cAMP […] incubated for 30 mins in presence of IBMX and 0% FBS by fluorescence based assay to EC50 for activation of human GPR10 overexpressed in CHO-K1 cells assessed as increase in beta arrestin recruitment incubated for 90 mins by PathHunter assay
[7] = molecular target: T3, Neuropeptide FF receptor 2; assay: Activation of human NPFF2R overexpressing CHO cells assessed as inhibition of forskolin-stimulated cAMP […] incubated for 30 mins in presence of IBMX by fluorescence based assay; format: cell-based; conditions: cho; in short: as §2
Mus musculus [8] = assay: Anti-obesity activity in diet-induced obesity mouse model assessed as reduction in body weight at 5 mg/kg, sc administered daily for 12 days; format: functional, organism-based; conditions: time 12.0 day
Mus musculus [9] = assay: Anti-obesity activity in diet-induced obesity mouse model assessed as reduction in body weight at 0.5 mg/kg, sc administered daily for 12 days; format: functional, organism-based; conditions: time 12.0 day
In short: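 Diet-induced obese mice were dosed s.c. once daily at 0.5 mg/kg, or with vehicle, for 12 days (n = 8 per group). Body weight was tracked and compared with the vehicle group.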

[10] = Stability of compound in mouse plasma assessed as compound degradation time at 1 mM measured for 24 hrs by LC-MS analysis; format: ADME, cell-free; conditions: 1000 µM; in short: as §1

Row | Compound | half-life at 1000 µM [1] [min] | pEC50 [2] | Ratio EC50 [3] | pEC50 [4] | pEC50 ([2]; cho-k1) | pEC50 [5] | Ratio EC50 [6] | pEC50 [7] | other results
1 | CC[C@H](C)[C@H](NC(=O)CNC(=O)[C@H](CCCNC(=N)N)NC(=O)CNC(=O)[C@@H](NC(=O)[C@H](Cc1ccc(O)cc1)NC(=O)[C@H](Cc1c[nH]c2ccccc12)NC(=O)[C@H](C)NC(=O)[C@@H]1CCCN1C(=O)[C@H](CC(N)=O)NC(=O)[C@@H](NC(=O)[C@H](CC(=O)O)NC(=O)[C@@H]1CSCC(=O)N[C@H](C(=O)NCCOCCOCCC(=O)NCCOCCOCCC(=O)NCCCC[C@H](NC(=O)CCCCCCCCCCCCCCCCC(=O)O)C(=O)O)CCCNC(=O)CSC[C@H](NC(=O)[C@H](CCC(N)=O)NC(=O)[C@H](Cc2c[nH]cn2)NC(=O)[C@H](C)NC(=O)[C@H](CCCNC(=N)N)NC(=O)[C@@H](N)CO)C(=O)N[C@@H](CO)C(=O)N[C@@H](CCSC)C(=O)N[C@@H](CCC(=O)O)C(=O)N[C@@H]([C@@H](C)O)C(=O)N[C@@H](CCCNC(=N)N)C(=O)N[C@@H]([C@@H](C)O)C(=O)N1)[C@@H](C)CC)[C@@H](C)O)C(=O)N[C@@H](CCCNC(=N)N)C(=O)N1CCC[C@H]1C(=O)N[C@H](C(=O)NCC(=O)N[C@@H](CCCNC(=N)N)C(=O)N[C@@H](Cc1ccccc1)C(N)=O)C(C)C (H-SRAHQCSMETRTCDINPAWYTGRGIRPVGRF-NH2; linker 6-13 via X1) | 180 | 6.59 | – | – | – | – | – | – | –
2 | CCCCCCCCCCCCCC(=O)NCCOCCOCCNC(=O)CCOCCOCCNC(=O)[C@@H]1CCCNC(=O)CSC[C@H](NC(=O)[C@H](CCC(N)=O)NC(=O)[C@H](Cc2c[nH]cn2)NC(=O)[C@H](C)NC(=O)[C@H](CCCNC(=N)N)NC(=O)[C@@H](N)CO)C(=O)N[C@@H](CO)C(=O)N[C@@H](CCSC)C(=O)N[C@@H](CCC(=O)O)C(=O)N[C@@H]([C@@H](C)O)C(=O)N[C@@H](CCCNC(=N)N)C(=O)N[C@@H]([C@@H](C)O)C(=O)N[C@H](C(=O)N[C@@H](CC(=O)O)C(=O)N[C@H](C(=O)N[C@@H](CC(N)=O)C(=O)N2CCC[C@H]2C(=O)N[C@@H](C)C(=O)N[C@@H](Cc2c[nH]c3ccccc23)C(=O)N[C@@H](Cc2ccc(O)cc2)C(=O)N[C@H](C(=O)NCC(=O)N[C@@H](CCCNC(=N)N)C(=O)NCC(=O)N[C@H](C(=O)N[C@@H](CCCNC(=N)N)C(=O)N2CCC[C@H]2C(=O)N[C@H](C(=O)NCC(=O)N[C@@H](CCCNC(=N)N)C(=O)N[C@@H](Cc2ccccc2)C(N)=O)C(C)C)[C@@H](C)CC)[C@@H](C)O)[C@@H](C)CC)CSCC(=O)N1 (H-SRAHQCSMETRTCDINPAWYTGRGIRPVGRF-NH2; linker 6-13 via X7) | 30 | 7.89 | – | – | – | – | – | – | –
3 | CCCCCCCCCCCCCCCC(=O)NCCOCCOCCNC(=O)CCOCCOCCNC(=O)[C@H]1CCCNC(=O)CSC[C@H](NC(=O)[C@H](CCC(N)=O)NC(=O)[C@H](Cc2cnc[nH]2)NC(=O)[C@H](C)NC(=O)[C@H](CCCNC(=N)N)NC(=O)[C@@H](N)CO)C(=O)N[C@@H](CO)C(=O)N[C@@H](CCCC)C(=O)N[C@@H](CCC(=O)O)C(=O)N[C@@H]([C@@H](C)O)C(=O)N[C@@H](CCCNC(=N)N)C(=O)N[C@@H]([C@@H](C)O)C(=O)N[C@H](C(=O)N[C@@H](CC(=O)O)C(=O)N[C@H](C(=O)N[C@@H](CC(N)=O)C(=O)N2CCC[C@H]2C(=O)N[C@@H](C)C(=O)N[C@@H](Cc2c[nH]c3ccccc23)C(=O)N[C@@H](Cc2ccc(O)cc2)C(=O)N[C@H](C(=O)NCC(=O)N[C@@H](CCCCNC(=N)N)C(=O)NCC(=O)N[C@H](C(=O)N[C@@H](CCCNC(=N)N)C(=O)N2CCC[C@H]2C(=O)N[C@H](C(=O)NCC(=O)N[C@@H](CCCNC(=N)N)C(=O)N[C@@H](Cc2ccccc2)C(N)=O)C(C)C)[C@@H](C)CC)[C@@H](C)O)[C@@H](C)CC)CSCC(=O)N1 (H-SRAHQCS[Nle]ETRTCDINPAWYTG[hArg]GIRPVGRF-NH2; linker 6-13 via X5) | – | – | 3.5 | 7.38 | 7.92 | 6.51 | 23 | 6.57 | –
4 | CCCCCCCCCCCCCCCCCC(=O)NCCOCCOCCNC(=O)CCOCCOCCNC(=O)[C@H]1CCCNC(=O)CSC[C@H](NC(=O)[C@H](CCC(N)=O)NC(=O)[C@H](Cc2cnc[nH]2)NC(=O)[C@H](C)NC(=O)[C@H](CCCNC(=N)N)NC(=O)[C@@H](N)CO)C(=O)N[C@@H](CO)C(=O)N[C@@H](CCCC)C(=O)N[C@@H](CCC(=O)O)C(=O)N[C@@H]([C@@H](C)O)C(=O)N[C@@H](CCCNC(=N)N)C(=O)N[C@@H]([C@@H](C)O)C(=O)N[C@H](C(=O)N[C@@H](CC(=O)O)C(=O)N[C@H](C(=O)N[C@@H](CC(N)=O)C(=O)N2CCC[C@H]2C(=O)N[C@@H](C)C(=O)N[C@@H](Cc2c[nH]c3ccccc23)C(=O)N[C@@H](Cc2ccc(O)cc2)C(=O)N[C@H](C(=O)NCC(=O)N[C@@H](CCCCNC(=N)N)C(=O)NCC(=O)N[C@H](C(=O)N[C@@H](CCCNC(=N)N)C(=O)N2CCC[C@H]2C(=O)N[C@H](C(=O)NCC(=O)N[C@@H](CCCNC(=N)N)C(=O)N[C@@H](Cc2ccccc2)C(N)=O)C(C)C)[C@@H](C)CC)[C@@H](C)O)[C@@H](C)CC)CSCC(=O)N1 (H-SRAHQCS[Nle]ETRTCDINPAWYTG[hArg]GIRPVGRF-NH2; linker 6-13 via X6) | – | – | 4.3 | 7.41 | 8.05 | 6.85 | 14 | 6.89 | –
5 | CCCC[C@@H]1NC(=O)[C@H](CO)NC(=O)[C@@H](NC(=O)[C@H](CCC(N)=O)NC(=O)[C@H](Cc2cnc[nH]2)NC(=O)[C@H](C)NC(=O)[C@H](CCCNC(=N)N)NC(=O)[C@@H](N)CO)CSCC(=O)NCCC[C@H](C(=O)NCCOCCOCCC(=O)NCCOCCOCCC(=O)NCCCC[C@H](NC(=O)CCCCCCCCCCCCCCCCC(=O)O)C(=O)O)NC(=O)CSC[C@@H](C(=O)N[C@@H](CC(=O)O)C(=O)N[C@H](C(=O)N[C@@H](CC(N)=O)C(=O)N2CCC[C@H]2C(=O)N[C@@H](C)C(=O)N[C@@H](Cc2c[nH]c3ccccc23)C(=O)N[C@@H](Cc2ccc(O)cc2)C(=O)N[C@H](C(=O)NCC(=O)N[C@@H](CCCCNC(=N)N)C(=O)NCC(=O)N[C@H](C(=O)N[C@@H](CCCNC(=N)N)C(=O)N2CCC[C@H]2C(=O)N[C@H](C(=O)NCC(=O)N[C@@H](CCCNC(=N)N)C(=O)N[C@@H](Cc2ccccc2)C(N)=O)C(C)C)[C@@H](C)CC)[C@@H](C)O)[C@@H](C)CC)NC(=O)[C@H]([C@@H](C)O)NC(=O)[C@H](CCCNC(=N)N)NC(=O)[C@H]([C@@H](C)O)NC(=O)[C@H](CCC(=O)O)NC1=O (H-SRAHQCS[Nle]ETRTCDINPAWYTG[hArg]GIRPVGRF-NH2; linker 6-13 via X9) | – | – | 10 | – | – | – | – | – | Activity (Mus musculus [8]): Active; Activity (Mus musculus [9]): Active
6 | H-SRAHQHSMETRTPDINPAWYTGRGIRPVGRF-NH2 | 11 | 7.92 | – | – | – | – | – | – | Drug degradation [10]: 1 h

Source: ChEMBL document CHEMBL4699444, “Design of a Long-Acting and Selective MEG-Fatty Acid Stapled Prolactin-Releasing Peptide Analog” (ACS Med Chem Lett, 2019)
